Where a SMILES comes first, the peptide text is derived from it. [ ]: non-standard residue; d: D form. The star is where a group is joined. Adenosine(5'-uronoyl) = Nc1ncnc2c1ncn2[C@@H]1O[C@H](C(=O)*)[C@@H](O)[C@H]1O; Ahx = NCCCCCC(=O)O
Columns and labels:
[1] = target: Glycogen synthase kinase-3 alpha (Homo sapiens) (UniProt P49840); assay: Inhibition of GSK3alpha at 100 nM relative to control
How it was run: (§1)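 Activity is expressed as percent inhibition versus control incubations lacking inhibitor. Values are means of duplicate determinations.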

[2] = target: Serine/threonine-protein kinase D1 (Homo sapiens) (UniProt Q15139); assay: Inhibition of PKCmu at 100 nM relative to control; how it was run: as §1
Serine/threonine-protein kinase D1 (Homo sapiens), sequence (Q15139 whole entry): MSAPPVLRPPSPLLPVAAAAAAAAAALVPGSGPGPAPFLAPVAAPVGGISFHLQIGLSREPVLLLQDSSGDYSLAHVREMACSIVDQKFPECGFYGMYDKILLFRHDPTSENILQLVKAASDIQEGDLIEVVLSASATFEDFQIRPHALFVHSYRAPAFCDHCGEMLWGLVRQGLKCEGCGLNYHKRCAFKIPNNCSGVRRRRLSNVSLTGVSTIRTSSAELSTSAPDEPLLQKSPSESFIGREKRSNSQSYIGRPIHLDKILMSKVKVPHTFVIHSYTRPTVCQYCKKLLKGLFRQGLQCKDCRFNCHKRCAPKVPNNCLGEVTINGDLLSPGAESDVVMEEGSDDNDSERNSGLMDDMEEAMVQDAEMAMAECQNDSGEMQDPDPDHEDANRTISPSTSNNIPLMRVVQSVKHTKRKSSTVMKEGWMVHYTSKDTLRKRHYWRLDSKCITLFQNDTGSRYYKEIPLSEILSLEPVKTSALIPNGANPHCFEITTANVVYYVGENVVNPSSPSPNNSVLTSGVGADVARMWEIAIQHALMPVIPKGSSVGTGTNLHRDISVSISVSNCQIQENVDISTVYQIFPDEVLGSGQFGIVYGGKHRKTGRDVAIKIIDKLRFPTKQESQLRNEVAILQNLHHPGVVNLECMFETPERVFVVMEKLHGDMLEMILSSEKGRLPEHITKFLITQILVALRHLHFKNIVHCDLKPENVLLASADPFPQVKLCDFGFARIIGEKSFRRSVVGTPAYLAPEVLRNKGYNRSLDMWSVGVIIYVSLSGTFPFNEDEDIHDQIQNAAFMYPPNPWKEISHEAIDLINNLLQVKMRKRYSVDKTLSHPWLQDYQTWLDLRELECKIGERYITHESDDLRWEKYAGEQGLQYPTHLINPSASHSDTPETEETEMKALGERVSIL

[3] = target: T1, cAMP-dependent protein kinase catalytic subunit alpha (Homo sapiens, UniProt P17612); conditions: 100 nM
[4] = target: 5'-AMP-activated protein kinase catalytic subunit alpha-1 (Homo sapiens) (UniProt Q13131); assay: Inhibition of AMPKalpha1 at 100 nM relative to control; how it was run: as §1
[5] = target: cGMP-dependent protein kinase 2 (Homo sapiens) (UniProt Q13237); assay: Inhibition of PKG2 at 100 nM relative to control; how it was run: as §1
[6] = target: Protein kinase C theta type (Homo sapiens) (UniProt Q04759); assay: Inhibition of PKCtheta at 100 nM relative to control; how it was run: as §1
Protein kinase C theta type (Homo sapiens), sequence (Q04759 whole entry, looked up): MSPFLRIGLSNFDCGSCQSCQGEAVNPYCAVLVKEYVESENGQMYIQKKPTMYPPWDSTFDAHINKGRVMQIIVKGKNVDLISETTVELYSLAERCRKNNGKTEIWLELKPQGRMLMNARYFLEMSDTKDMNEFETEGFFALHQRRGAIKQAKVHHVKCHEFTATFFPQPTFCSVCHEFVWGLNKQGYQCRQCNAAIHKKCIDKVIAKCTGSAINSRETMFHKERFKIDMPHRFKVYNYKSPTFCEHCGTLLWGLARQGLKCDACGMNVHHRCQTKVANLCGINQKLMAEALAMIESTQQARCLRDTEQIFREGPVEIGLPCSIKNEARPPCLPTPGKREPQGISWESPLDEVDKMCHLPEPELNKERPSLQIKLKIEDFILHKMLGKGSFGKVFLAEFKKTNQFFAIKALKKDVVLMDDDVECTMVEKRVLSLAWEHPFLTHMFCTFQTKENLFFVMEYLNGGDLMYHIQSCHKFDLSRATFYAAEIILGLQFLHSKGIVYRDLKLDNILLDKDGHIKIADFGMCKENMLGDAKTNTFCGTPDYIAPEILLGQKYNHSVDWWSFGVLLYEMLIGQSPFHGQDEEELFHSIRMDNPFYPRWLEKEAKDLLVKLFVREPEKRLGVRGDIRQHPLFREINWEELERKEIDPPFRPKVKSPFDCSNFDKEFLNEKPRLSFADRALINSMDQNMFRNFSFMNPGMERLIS

[7] = target: T1, cAMP-dependent protein kinase catalytic subunit alpha; assay: Binding affinity to PKA catalytic subunit alpha by fluorescence polarization assay
[8] = target: Glycogen synthase kinase-3 beta (Homo sapiens) (UniProt P49841); assay: Inhibition of GSK3-beta at 100 nM relative to control; how it was run: as §1
[9] = target: Calcium/calmodulin-dependent protein kinase type 1D (Homo sapiens) (UniProt Q8IU85); assay: Inhibition of CaMK1delta at 100 nM relative to control; how it was run: as §1
Calcium/calmodulin-dependent protein kinase type 1D (Homo sapiens), sequence (Q8IU85 whole entry, looked up): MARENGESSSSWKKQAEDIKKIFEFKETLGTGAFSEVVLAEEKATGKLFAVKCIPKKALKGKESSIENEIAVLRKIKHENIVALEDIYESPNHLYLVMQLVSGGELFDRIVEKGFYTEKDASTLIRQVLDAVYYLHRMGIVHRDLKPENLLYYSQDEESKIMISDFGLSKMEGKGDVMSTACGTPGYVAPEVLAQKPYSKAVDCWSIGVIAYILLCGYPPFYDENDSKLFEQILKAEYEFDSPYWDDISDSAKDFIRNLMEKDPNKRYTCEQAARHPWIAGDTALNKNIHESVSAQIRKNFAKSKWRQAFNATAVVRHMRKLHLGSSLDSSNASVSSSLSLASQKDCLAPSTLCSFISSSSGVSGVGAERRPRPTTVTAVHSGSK

[10] = target: Ribosomal protein S6 kinase beta-1 (Homo sapiens) (UniProt P23443); assay: Inhibition of p70S6K at 100 nM relative to control; how it was run: as §1
[11] = target: Serine/threonine-protein kinase pim-2 (Homo sapiens) (UniProt Q9P1W9); assay: Inhibition of PIM2 at 100 nM relative to control; how it was run: as §1
[12] = target: Protein kinase C beta type (Homo sapiens) (UniProt P05771); assay: Inhibition of PKCbeta1 at 100 nM relative to control; how it was run: as §1
Protein kinase C beta type (Homo sapiens), sequence (P05771 2-671 limits assumed): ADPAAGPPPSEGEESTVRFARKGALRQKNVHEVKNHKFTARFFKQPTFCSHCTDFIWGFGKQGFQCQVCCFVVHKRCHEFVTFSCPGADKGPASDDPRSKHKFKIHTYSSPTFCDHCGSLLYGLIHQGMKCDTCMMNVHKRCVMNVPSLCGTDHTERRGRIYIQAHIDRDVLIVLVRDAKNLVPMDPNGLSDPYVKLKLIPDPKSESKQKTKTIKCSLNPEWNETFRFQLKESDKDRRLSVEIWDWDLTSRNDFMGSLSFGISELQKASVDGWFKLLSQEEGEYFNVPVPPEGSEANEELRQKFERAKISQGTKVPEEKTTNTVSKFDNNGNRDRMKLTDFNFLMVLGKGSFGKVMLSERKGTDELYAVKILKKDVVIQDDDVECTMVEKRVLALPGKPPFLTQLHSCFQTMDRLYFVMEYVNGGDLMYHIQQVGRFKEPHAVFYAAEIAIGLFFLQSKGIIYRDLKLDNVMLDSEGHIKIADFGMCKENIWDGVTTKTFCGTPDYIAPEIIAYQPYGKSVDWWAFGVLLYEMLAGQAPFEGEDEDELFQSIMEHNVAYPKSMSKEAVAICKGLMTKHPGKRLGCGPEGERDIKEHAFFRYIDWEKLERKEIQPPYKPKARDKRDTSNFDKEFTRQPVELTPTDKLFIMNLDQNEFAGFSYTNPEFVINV

[13] = target: Protein kinase C alpha type (Homo sapiens) (UniProt P17252); assay: Inhibition of PKCalpha at 100 nM relative to control; how it was run: as §1
[14] = target: Protein kinase C gamma type (Homo sapiens) (UniProt P05129); assay: Inhibition of PKCgamma at 100 nM relative to control; how it was run: as §1
[15] = target: Serine/threonine-protein kinase PAK 6 (Homo sapiens) (UniProt Q9NQU5); assay: Inhibition of PAK6 at 100 nM relative to control; how it was run: as §1
[16] = target: Ribosomal protein S6 kinase alpha-3 (Homo sapiens) (UniProt P51812); conditions: 100 nM
[17] = target: Rho-associated protein kinase 2 (Bos taurus) (UniProt Q28021); assay: Binding affinity to ROCK2 by fluorescence polarization assay
[18] = target: Serine/threonine-protein kinase D3 (Homo sapiens) (UniProt O94806); assay: Inhibition of PKD3 at 100 nM relative to control; how it was run: as §1
Serine/threonine-protein kinase D3 (Homo sapiens), sequence (O94806 whole entry): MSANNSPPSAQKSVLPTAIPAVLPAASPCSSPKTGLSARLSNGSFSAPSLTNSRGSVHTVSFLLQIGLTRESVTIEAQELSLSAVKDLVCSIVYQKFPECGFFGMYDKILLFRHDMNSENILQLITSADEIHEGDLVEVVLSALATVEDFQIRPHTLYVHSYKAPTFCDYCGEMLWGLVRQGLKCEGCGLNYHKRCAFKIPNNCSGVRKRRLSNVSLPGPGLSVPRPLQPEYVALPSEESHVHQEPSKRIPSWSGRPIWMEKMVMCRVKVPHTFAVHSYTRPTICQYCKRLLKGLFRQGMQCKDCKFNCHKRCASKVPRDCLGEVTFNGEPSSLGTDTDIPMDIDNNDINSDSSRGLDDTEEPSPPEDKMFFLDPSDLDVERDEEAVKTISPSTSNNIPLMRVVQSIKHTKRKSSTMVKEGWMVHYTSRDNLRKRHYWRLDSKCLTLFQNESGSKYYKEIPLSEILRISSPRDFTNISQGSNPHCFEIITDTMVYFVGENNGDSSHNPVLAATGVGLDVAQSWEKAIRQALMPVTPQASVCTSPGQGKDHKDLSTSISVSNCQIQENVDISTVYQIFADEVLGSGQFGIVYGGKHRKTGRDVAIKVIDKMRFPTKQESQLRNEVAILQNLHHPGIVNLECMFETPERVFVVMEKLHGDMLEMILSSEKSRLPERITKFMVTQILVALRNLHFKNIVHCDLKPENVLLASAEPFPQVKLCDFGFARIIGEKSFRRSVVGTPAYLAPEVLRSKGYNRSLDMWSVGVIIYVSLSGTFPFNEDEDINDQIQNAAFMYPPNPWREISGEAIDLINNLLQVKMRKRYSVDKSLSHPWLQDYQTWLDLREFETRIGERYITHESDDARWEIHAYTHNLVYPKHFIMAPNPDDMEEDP

[19] = target: Serine/threonine-protein kinase Chk2 (Homo sapiens) (UniProt O96017); assay: Inhibition of CHK2 at 100 nM relative to control; how it was run: as §1
[20] = target: Protein kinase C eta type (Homo sapiens) (UniProt P24723); assay: Inhibition of PKCeta at 100 nM relative to control; how it was run: as §1
[21] = target: Proto-oncogene tyrosine-protein kinase Src (Homo sapiens) (UniProt P12931); assay: Inhibition of SRC at 100 nM relative to control; how it was run: as §1
Proto-oncogene tyrosine-protein kinase Src (Homo sapiens), sequence (P12931 2-536 limits assumed): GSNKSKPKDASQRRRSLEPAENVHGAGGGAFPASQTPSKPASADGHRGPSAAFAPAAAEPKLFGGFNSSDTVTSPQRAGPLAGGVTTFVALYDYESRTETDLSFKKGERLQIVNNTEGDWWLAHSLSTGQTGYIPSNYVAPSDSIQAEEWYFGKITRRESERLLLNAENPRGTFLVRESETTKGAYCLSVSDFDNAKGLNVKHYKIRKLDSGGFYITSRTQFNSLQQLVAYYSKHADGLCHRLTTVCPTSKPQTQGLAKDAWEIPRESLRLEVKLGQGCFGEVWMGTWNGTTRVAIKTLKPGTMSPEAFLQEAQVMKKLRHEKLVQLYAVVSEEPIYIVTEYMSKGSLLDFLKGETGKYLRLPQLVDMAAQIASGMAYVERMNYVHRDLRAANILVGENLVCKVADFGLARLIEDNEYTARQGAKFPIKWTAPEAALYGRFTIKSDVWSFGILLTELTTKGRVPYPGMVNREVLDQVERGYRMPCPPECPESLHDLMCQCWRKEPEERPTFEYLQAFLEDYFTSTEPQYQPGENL

[22] = target: 5'-AMP-activated protein kinase subunit gamma-1 (Homo sapiens) (UniProt P54619); assay: Inhibition of AMPKgamma1 at 100 nM relative to control; how it was run: as §1
[23] = target: Serine/threonine-protein kinase Chk1 (Homo sapiens) (UniProt O14757); assay: Inhibition of CHK1 at 100 nM relative to control; how it was run: as §1
[24] = target: Protein kinase C beta type (Homo sapiens) (UniProt P05771); assay: Inhibition of PKCbeta2 at 100 nM relative to control; how it was run: as §1
[25] = target: Protein kinase C iota type (Homo sapiens) (UniProt P41743); assay: Inhibition of PKCiota at 100 nM relative to control; how it was run: as §1
[26] = target: Aurora kinase A (Homo sapiens) (UniProt O14965); assay: Inhibition of Aurora A at 100 nM relative to control; how it was run: as §1
[27] = target: Ribosomal protein S6 kinase alpha-1 (Homo sapiens) (UniProt Q15418); assay: Inhibition of RSK1 at 100 nM relative to control; how it was run: as §1
[28] = target: Serine/threonine-protein kinase Sgk1 (Homo sapiens) (UniProt O00141); assay: Inhibition of SGK1 at 100 nM relative to control; how it was run: as §1
[29] = target: T2, RAC-gamma serine/threonine-protein kinase (Homo sapiens, UniProt Q9Y243); conditions: 100 nM
T2 sequence (Q9Y243 whole entry): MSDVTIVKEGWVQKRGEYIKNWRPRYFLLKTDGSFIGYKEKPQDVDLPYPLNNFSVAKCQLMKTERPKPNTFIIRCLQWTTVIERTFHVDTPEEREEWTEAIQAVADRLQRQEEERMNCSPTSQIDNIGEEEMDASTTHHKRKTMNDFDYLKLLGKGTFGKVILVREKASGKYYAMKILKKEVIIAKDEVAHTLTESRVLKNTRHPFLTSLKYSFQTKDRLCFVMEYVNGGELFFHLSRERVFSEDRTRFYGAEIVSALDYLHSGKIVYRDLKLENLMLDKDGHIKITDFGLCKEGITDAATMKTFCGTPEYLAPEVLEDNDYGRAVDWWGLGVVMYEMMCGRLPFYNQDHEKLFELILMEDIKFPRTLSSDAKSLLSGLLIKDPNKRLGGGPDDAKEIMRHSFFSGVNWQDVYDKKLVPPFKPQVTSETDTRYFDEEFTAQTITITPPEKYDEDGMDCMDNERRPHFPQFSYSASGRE

[30] = target: Serine/threonine-protein kinase Sgk2 (Homo sapiens) (UniProt Q9HBY8); assay: Inhibition of SGK2 at 100 nM relative to control; how it was run: as §1
[31] = target: 5'-AMP-activated protein kinase subunit beta-1 (Homo sapiens) (UniProt Q9Y478); assay: Inhibition of AMPKbeta1 at 100 nM relative to control; how it was run: as §1
[32] = target: T2, RAC-gamma serine/threonine-protein kinase; assay: Inhibition of PKBgamma using 100 uM ATP and 30 uM TAMRA-kemptide substrate by fluorometric TLC assay
[33] = target: Rho-associated protein kinase 2 (Homo sapiens) (UniProt O75116); conditions: 100 nM
[34] = target: Calcium/calmodulin-dependent protein kinase type II subunit alpha (Homo sapiens) (UniProt Q9UQM7); assay: Inhibition of CaMK2alpha at 100 nM relative to control; how it was run: as §1
[35] = target: Death-associated protein kinase 3 (Homo sapiens) (UniProt O43293); assay: Inhibition of DAPK3 at 100 nM relative to control; how it was run: as §1
[36] = target: CDK2/Cyclin A1 (Homo sapiens) (UniProt P24941+P78396); assay: Inhibition of Cdk2/cyclin A at 100 nM relative to control; format: protein-complex assay; how it was run: as §1
[37] = target: Protein kinase C delta type (Homo sapiens) (UniProt Q05655); assay: Inhibition of PKCdelta at 100 nM relative to control; how it was run: as §1
[38] = target: RAC-alpha serine/threonine-protein kinase (Homo sapiens) (UniProt P31749); assay: Inhibition of AKT1 at 100 nM relative to control; how it was run: as §1
[39] = target: cAMP-dependent protein kinase catalytic subunit PRKX (Homo sapiens) (UniProt P51817); conditions: 100 nM
cAMP-dependent protein kinase catalytic subunit PRKX (Homo sapiens), sequence (P51817 whole entry): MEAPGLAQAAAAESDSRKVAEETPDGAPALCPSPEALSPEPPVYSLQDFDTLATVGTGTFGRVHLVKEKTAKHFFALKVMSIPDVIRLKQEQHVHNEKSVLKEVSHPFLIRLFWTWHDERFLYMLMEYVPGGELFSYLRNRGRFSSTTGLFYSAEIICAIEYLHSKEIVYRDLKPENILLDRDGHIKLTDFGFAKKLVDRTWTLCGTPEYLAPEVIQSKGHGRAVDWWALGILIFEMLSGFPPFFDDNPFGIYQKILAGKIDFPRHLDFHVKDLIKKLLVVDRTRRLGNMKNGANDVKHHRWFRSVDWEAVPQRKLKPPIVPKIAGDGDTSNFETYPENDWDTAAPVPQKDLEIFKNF

[40] = target: RAC-beta serine/threonine-protein kinase (Homo sapiens) (UniProt P31751); assay: Inhibition of AKT2 at 100 nM relative to control; how it was run: as §1
[41] = target: Protein kinase C epsilon type (Homo sapiens) (UniProt Q02156); assay: Inhibition of PKCepsilon at 100 nM relative to control; how it was run: as §1
[42] = target: T1, cAMP-dependent protein kinase catalytic subunit alpha; assay: Inhibition of PKA catalytic subunit alpha using 100 uM ATP and 30 uM TAMRA-kemptide substrate by fluorometric TLC assay

**Q.** For `N=C(N)NCCC[C@@H](NC(=O)[C@@H](CCCNC(=N)N)NC(=O)[C@@H](CCCNC(=N)N)NC(=O)[C@@H](CCCNC(=N)N)NC(=O)[C@@H](CCCNC(=N)N)NC(=O)[C@@H](CCCNC(=N)N)NC(=O)CCCCCNC(=O)[C@@H](CCCCN)NC(=O)CCCCCNC(=O)[C@H]1O[C@@H](n2cnc3c(N)ncnc32)[C@H](O)[C@@H]1O)C(N)=O` ({Adenosine(5'-uronoyl)-Ahx}-[dK][Ahx][dR][dR][dR][dR][dR][dR]-NH2), which inhibition [1] is on record?
**A.** 16%

**Q.** What about the inhibition [2] of the same compound?
**A.** 54%

**Q.** And the inhibition [3]?
**A.** 104%

**Q.** What about the inhibition [4] of the same compound?
**A.** 51%

**Q.** What about the inhibition [5] of the same compound?
**A.** 16%

**Q.** What about the inhibition [6] of the same compound?
**A.** 97%

**Q.** What about the Kd [7] of the same compound?
**A.** < 0.5 nM

**Q.** What about the inhibition [8] of the same compound?
**A.** 16%

**Q.** And the inhibition [9]?
**A.** 35%

**Q.** And the inhibition [10]?
**A.** 96%

**Q.** What about the inhibition [11] of the same compound?
**A.** 79%

**Q.** And the inhibition [12]?
**A.** 97%

**Q.** And the inhibition [13]?
**A.** 94%

**Q.** What about the inhibition [14] of the same compound?
**A.** 107%

**Q.** And the inhibition [15]?
**A.** 81%

**Q.** And the inhibition [16]?
**A.** 104%

**Q.** And the Kd [17]?
**A.** < 1 nM

**Q.** What about the inhibition [18] of the same compound?
**A.** 55%

**Q.** And the inhibition [19]?
**A.** 62%

**Q.** What about the inhibition [20] of the same compound?
**A.** 106%

**Q.** And the inhibition [21]?
**A.** 28%

**Q.** What about the inhibition [22] of the same compound?
**A.** 51%

**Q.** What about the inhibition [23] of the same compound?
**A.** 88%

**Q.** And the inhibition [24]?
**A.** 94%

**Q.** And the inhibition [25]?
**A.** 34%

**Q.** And the inhibition [26]?
**A.** 10%

**Q.** And the inhibition [27]?
**A.** 98%

**Q.** And the inhibition [28]?
**A.** 89%

**Q.** And the inhibition [29]?
**A.** 87%

**Q.** And the inhibition [30]?
**A.** 76%

**Q.** What about the inhibition [31] of the same compound?
**A.** 51%

**Q.** What about the IC50 [32] of the same compound?
**A.** 14.6 nM

**Q.** And the inhibition [33]?
**A.** 104%

**Q.** And the inhibition [34]?
**A.** 5%

**Q.** And the inhibition [35]?
**A.** 22%

**Q.** What about the inhibition [36] of the same compound?
**A.** 0%

**Q.** What about the inhibition [37] of the same compound?
**A.** 97%

**Q.** What about the inhibition [38] of the same compound?
**A.** 89%

**Q.** What about the inhibition [39] of the same compound?
**A.** 104%

**Q.** What about the inhibition [40] of the same compound?
**A.** 62%

**Q.** And the inhibition [41]?
**A.** 106%

**Q.** What about the IC50 [42] of the same compound?
**A.** 5.32 nM
